The source of these data is ChEMBL document CHEMBL4732121, “Imidazo[1,2-a]quinoxalines for melanoma treatment with original mechanism of action” (Eur J Med Chem, 2021).

A value given as a limit tells only on which side of the number the result lay.

The term IC50 denotes the concentration at which inhibition is half-maximal.

In the first data set the test system is A-375. Nature of the data set: Antiproliferative activity against human A-375 cells assessed as reduction in cell viability measured after 96 hrs by MTT assay. Format: functional, cell-based. To be noted: Homo sapiens, A-375, 96 h. The essentials: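 A375 cells in RPMI-1640 with 10% heat-inactivated FBS, 2 mM L-glutamine and antibiotics, 37°C, 5% CO₂. Seeded at 5000 cells/well and attached overnight, then exposed to 10⁻⁵–3.2.10⁻⁹ M in 0.15% DMSO/medium for 96 h. MTT at 0.5 mg/ml final for 4 h, formazan dissolved in 10% SDS/0.01 M HCl, OD 570 nm. At least three experiments in triplicate; IC50 from sigmoidal dose–response curves.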
(In general: Formazan colour is commonly taken as a measure of viable cells.)
For `COc1ccc(-c2cnc3c(NCCNC(=O)OC(C)(C)C)nc4ccccc4n23)cc1OC`, the IC50 was > 10000 nM. Same read-out and setting: in the case of `CNc1nc2ccccc2n2ccnc12` it was > 10000 nM; in that of `NCCCCCCNc1nc2ccccc2n2c(-c3ccc(O)c(O)c3)cnc12`, 5690 nM; in that of `COc1ccc(-c2cnc3c(OC)nc4ccccc4n23)cc1OC`, 2930 nM.

As to `COc1ccc(-c2cnc3c(N(C)C)nc4ccccc4n23)cc1OC`, the IC50 came out at 414 nM.

`CNc1nc2cc(OC(F)(F)F)ccc2n2c(-c3ccc(O)c(O)c3)cnc12`: the IC50 was determined as 199 nM. For `Oc1ccc(-c2cnc3c(N4CCNCC4)nc4ccccc4n23)cc1O`, the IC50 is > 10000 nM.

In the case of `Oc1ccc(-c2cnc3c(O)nc4ccccc4n23)cc1O`, the IC50 is > 10000 nM.

With `Nc1nccn2c(-c3ccc(O)c(O)c3)cnc12`, the half-maximal inhibitory concentration (IC50) is > 10000 nM. The same measure, in the same setting: the result for `CNc1nc2ccccc2n2c(-c3cccc(OC)c3)cnc12` reads 383 nM. Still for that read-out and setting: in the case of `COc1ccc(-c2cnc3c(NCCCCCCNC(=O)OC(C)(C)C)nc4ccccc4n23)cc1OC` it was > 10000 nM; in that of `CNc1nc2ccc(C(F)(F)F)cc2n2c(-c3ccc(OC)c(OC)c3)cnc12`, > 10000 nM; in that of `CNc1nc2ccccc2n2c(-c3ccc(OC)c(OC)c3)cnc12`, 193 nM. On the same count and under the same terms, the result for `CNc1nc2ccc(C(F)(F)F)cc2n2c(-c3ccc(O)c(O)c3)cnc12` reads > 10000 nM; that for `CNc1nccn2c(-c3ccc(O)c(O)c3)cnc12`, > 10000 nM. `COc1ccc(-c2cnc3c(N)nccn23)cc1OC`: the IC50 was > 10000 nM. For the molecule `COc1ccc(-c2cnc3c(NCCCNC(=O)OC(C)(C)C)nc4ccccc4n23)cc1OC`, the IC50 was > 10000 nM. On the same count and under the same terms, in the case of `CNc1nc2cc(C(F)(F)F)ccc2n2c(-c3ccc(O)c(O)c3)cnc12` it was 6910 nM; in that of `CN(C)c1nc2ccccc2n2c(-c3ccc(O)c(O)c3)cnc12`, 30 nM; in that of `NCCCNc1nc2ccccc2n2c(-c3ccc(O)c(O)c3)cnc12`, 5590 nM.

Consider `CNc1nc2ccccc2n2c(Br)cnc12`, for which the half-inhibitory concentration (IC50) was found to be 2350 nM. On to `NCCNc1nc2ccccc2n2c(-c3ccc(O)c(O)c3)cnc12` [listing 1 of 2 here], for which the IC50 was found to be 1280 nM. The same measure, in the same setting: the result for `CNc1nccn2c(-c3ccc(OC)c(OC)c3)cnc12` reads > 10000 nM; that for `COc1ccc(-c2cnc3c(N4CCN(C(=O)OC(C)(C)C)CC4)nc4ccccc4n23)cc1OC`, > 10000 nM; that for `Nc1nc2ccccc2n2c(-c3ccc(O)c(O)c3)cnc12`, 60 nM. Still for that read-out and setting: in the case of `CNc1nc2cc(OC(F)(F)F)ccc2n2c(-c3ccc(OC)c(OC)c3)cnc12` it was 3490 nM.

The data set is the same for the next values; noted with them: a-375.
For the molecule `NCCNc1nc2ccccc2n2c(-c3ccc(O)c(O)c3)cnc12` [listing 2 of 2 here], the IC50 turned out to be 1700 nM.

In another data set the test system is MeWo. Nature of the data set: Antiproliferative activity against human MeWo cells assessed as reduction in cell viability measured after 96 hrs by MTT assay.
Settings: not given
Format: functional, cell-based.
Regarding `CNc1nc2ccccc2n2c(-c3cccc(OC)c3)cnc12`, the IC50 was 125 nM.

System in a further data set: not listed separately
Nature of the data set: Inhibition of pig brain tubulin polymerization at 5 uM measured after 45 mins by turbidimetry based spectrophotometric method relative to control. The conditions noted are these: 0.75 h. Format: tissue-based, Sus scrofa.
Take `CNc1nc2ccccc2n2c(-c3cccc(OC)c3)cnc12`: the “inhibition (INH)” value amounted to 84%.

A further data set relates to A2058. Nature of the data set: Antiproliferative activity against human A2058 cells assessed as reduction in cell viability measured after 96 hrs by MTT assay. Format: functional, cell-based. To be noted: A2058, 96 h.
Take `CNc1nc2ccccc2n2c(-c3cccc(OC)c3)cnc12`: the IC50 was 185 nM.

The next data set has as its system IPC-298. Nature of the data set: Antiproliferative activity against human IPC-298 cells assessed as reduction in cell viability measured after 96 hrs by MTT assay. It is filed as functional, cell-based. To be noted: IPC-298, 96 h.
Regarding `CNc1nc2ccccc2n2c(-c3cccc(OC)c3)cnc12`, the IC50 was found to be 469 nM.
